Test results taken from ChEMBL document CHEMBL4219167, “Disulfiram-based disulfides as narrow-spectrum antibacterial agents” (Bioorg Med Chem Lett, 2018).

Assays:
[1] = system: Staphylococcus epidermidis; test: Antibacterial activity against vancomycin-intermediate resistant Staphylococcus epidermidis NRS6 after 20 hrs by broth microdilution assay; type: functional; conditions: NRS6, 20 h
Bacillus anthracis [2] = test: Antibacterial activity against Bacillus anthracis Sterne 34F2 after 20 hrs by broth microdilution assay; type: functional; conditions: Sterne 34F2, 20 h
Vibrio cholerae = test: Antibacterial activity against Vibrio cholerae TS D4 after 20 hrs by Todd Hewitt broth broth microdilution method; type: functional; conditions: TS D4, 20 h
[3] = Selectivity index, ratio of IC50 for cytotoxicity against human HepG2 cells to MIC for antibacterial activity against vancomycin-resistant Staphylococcus aureus HIP14300; type: toxicity, cell-based; conditions: read-out: Selectivity Index
Pseudomonas aeruginosa = test: Antibacterial activity against Pseudomonas aeruginosa ATCC 15442 after 20 hrs by broth microdilution assay; type: functional; conditions: ATCC 15442, 20 h
Procedure, shortened: (§1)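 Medium is tryptic soy broth, 37°C. Overnight culture is adjusted to 0.5 McFarland, diluted 1:100 and exposed to serial dilutions (test agents from 1 mM or 1 mg/mL DMSO stocks; control antibiotics in water). Incubation lasts 20 h. MIC is the lowest concentration with no visible growth.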

Klebsiella pneumoniae = test: Antibacterial activity against Klebsiella pneumoniae 700603 after 20 hrs by broth microdilution assay; type: functional; conditions: Klebsiella pneumoniae, 700603, 20 h; procedure, shortened: as §1
[4] = system: Staphylococcus epidermidis; test: Synergistic antibacterial activity against vancomycin-intermediate resistant Staphylococcus epidermidis NRS53 assessed as fractional inhibitory concentration in presence of vancomycin after 20 hrs by checkerboard microdilution assay; type: functional
[5] = system: Staphylococcus epidermidis; test: Antibacterial activity against vancomycin-intermediate resistant Staphylococcus epidermidis NRS53 after 20 hrs by broth microdilution assay; type: functional; conditions: NRS53, 20 h
Yersinia enterocolitica = test: Antibacterial activity against Yersinia enterocolitica WA-314 after 20 hrs by broth microdilution assay; type: functional; conditions: WA-314, 20 h
Procedure, shortened: (§2)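 Yersinia cultured in tryptic soy broth at 28°C. A 0.5 McFarland suspension diluted 1:100 receives serial dilutions of agents from 1 mM or 1 mg/mL DMSO stocks; control antibiotics are in water.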

[6] = rat, microsomes
Staphylococcus aureus [7] = test: Synergistic antibacterial activity against vancomycin-resistant Staphylococcus aureus HIP14300 assessed as fractional inhibitory concentration in presence of vancomycin after 20 hrs by checkerboard microdilution assay; type: functional
Proteus mirabilis = test: Antibacterial activity against Proteus mirabilis HM-752 after 20 hrs by broth microdilution assay; type: functional; conditions: HM-752, 20 h; procedure, shortened: as §1
Escherichia coli = test: Antibacterial activity against Escherichia coli DC10B after 20 hrs by broth microdilution assay; type: functional; procedure, shortened: as §1
[8] = Selectivity index, ratio of IC50 for cytotoxicity against human HepG2 cells to MIC for antibacterial activity against vancomycin-intermediate resistant Staphylococcus aureus; type: toxicity, cell-based; conditions: read-out: Selectivity Index
Listeria monocytogenes = test: Antibacterial activity against Listeria monocytogenes Gibson after 20 hrs by broth microdilution assay; type: functional
Procedure, shortened: (§3)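 Brain heart infusion broth at 37°C; E. faecium under 5% CO2. Cells at 0.5 McFarland are diluted 1:100 and exposed to serial dilutions (DMSO stocks 1 mM or 1 mg/mL; controls in water).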

Staphylococcus aureus [9] = test: Antibacterial activity against methicillin-resistant Staphylococcus aureus COL after 20 hrs by broth microdilution assay; type: functional
Brucella neotomae = test: Antibacterial activity against Brucella neotomae 5K33 after 20 hrs by broth microdilution assay; type: functional; conditions: 5K33, 20 h
Staphylococcus aureus [10] = test: Antibacterial activity against vancomycin-resistant Staphylococcus aureus HIP14300 after 20 hrs by broth microdilution assay; type: functional; conditions: HIP14300, 20 h
Bacillus anthracis [11] = test: Antibacterial activity against Bacillus anthracis Ames 35 after 20 hrs by broth microdilution assay; type: functional; conditions: Ames 35, 20 h
Burkholderia multivorans = test: Antibacterial activity against Burkholderia multivorans CF2 after 20 hrs by broth microdilution assay; type: functional; conditions: CF2, 20 h; procedure, shortened: as §1
Staphylococcus aureus [12] = test: Synergistic antibacterial activity against vancomycin-resistant Staphylococcus aureus HIP14300 assessed as vancomycin MIC after 20 hrs by checkerboard microdilution assay; type: functional; conditions: HIP14300, 20 h
Citrobacter freundii = test: Antibacterial activity against Citrobacter freundii 4_7_47CFAA after 20 hrs by broth microdilution assay; type: functional
Procedure, shortened: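 Brucella broth, 37°C, 5% CO2. Inoculum is 0.5 McFarland diluted 1:100, with serial drug dilutions from DMSO stocks (1 mM or 1 mg/mL) and control antibiotics in water.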

Staphylococcus aureus [13] = test: Synergistic antibacterial activity against methicillin-resistant Staphylococcus aureus COL assessed as vancomycin MIC after 20 hrs by checkerboard microdilution assay; type: functional
Salmonella typhi = test: Antibacterial activity against Salmonella typhi Ty2 after 20 hrs by Todd Hewitt broth broth microdilution method; type: functional, Salmonella enterica subsp. enterica serovar Typhi str. Ty2; conditions: Salmonella enterica
Enterococcus faecium = test: Antibacterial activity against vancomycin-resistant Enterococcus faecium ATCC 700221 after 20 hrs by broth microdilution assay; type: functional; conditions: ATCC 700221, 20 h; procedure, shortened: as §3
Staphylococcus aureus [14] = test: Synergistic antibacterial activity against vancomycin-resistant Staphylococcus aureus HIP14300 after 20 hrs in presence of vancomycin by checkerboard microdilution assay; type: functional; conditions: HIP14300, 20 h
Micrococcus luteus = test: Antibacterial activity against Micrococcus luteus SK58 after 20 hrs by broth microdilution assay; type: functional; conditions: SK58, 20 h
Acinetobacter baumannii = test: Antibacterial activity against Acinetobacter baumannii AB5075 after 20 hrs by broth microdilution assay; type: functional; conditions: AB5075, 20 h
Staphylococcus aureus [15] = test: Synergistic antibacterial activity against vancomycin-intermediate resistant Staphylococcus aureus AR-217 assessed as fractional inhibitory concentration in presence of vancomycin after 20 hrs by checkerboard microdilution assay; type: functional
Staphylococcus aureus [16] = test: Antibacterial activity against vancomycin-intermediate resistant Staphylococcus aureus AR-217 after 20 hrs by broth microdilution assay; type: functional; conditions: AR-217, 20 h
Burkholderia cepacia = test: Antibacterial activity against Burkholderia cepacia UCB 717 after 20 hrs by broth microdilution assay; type: functional; conditions: UCB 717, 20 h; procedure, shortened: as §1
Bacillus anthracis [17] = test: Antibacterial activity against Bacillus anthracis Weybridge after 20 hrs by broth microdilution assay; type: functional
Staphylococcus aureus [18] = test: Synergistic antibacterial activity against methicillin-resistant Staphylococcus aureus COL in presence of vancomycin after 20 hrs by checkerboard microdilution assay; type: functional
[19] = system: Staphylococcus epidermidis; test: Synergistic antibacterial activity against vancomycin-intermediate resistant Staphylococcus epidermidis NRS53 assessed as vancomycin MIC after 20 hrs by checkerboard microdilution assay; type: functional; conditions: NRS53, 20 h
Yersinia pestis [20] = test: Antibacterial activity against Yersinia pestis Kuma D7 after 20 hrs by broth microdilution assay; type: functional; conditions: Kuma D7, 20 h
Shigella dysenteriae = test: Antibacterial activity against Shigella dysenteriae Newcastle 1934 after 20 hrs by broth microdilution assay; type: functional; conditions: Newcastle 1934, 20 h; procedure, shortened: as §1
Staphylococcus aureus [21] = test: Synergistic antibacterial activity against vancomycin-intermediate resistant Staphylococcus aureus AR-217 after 20 hrs in presence of vancomycin by checkerboard microdilution assay; type: functional; conditions: AR-217, 20 h
[22] = system: Yersinia pseudotuberculosis; test: Antibacterial activity against Yersinia pseudotuberculosis P61 after 20 hrs by broth microdilution assay; type: functional; conditions: P61, 20 h; procedure, shortened: as §2
[23] = rat, microsomes, 1 h
[24] = Selectivity index, ratio of IC50 for cytotoxicity against human HepG2 cells to MIC for antibacterial activity against methicillin-resistant Staphylococcus aureus COL; type: toxicity, cell-based; conditions: read-out: Selectivity Index
Yersinia pestis [25] = test: Antibacterial activity against Yersinia pestis Kim D2 after 20 hrs by broth microdilution assay; type: functional; conditions: Kim D2, 20 h
HepG2 = test: Cytotoxicity against human HepG2 cells assessed as reduction in cell viability after 72 hrs by MTT assay; type: cell-based; conditions: HepG2, 72 h
[26] = system: Staphylococcus epidermidis; test: Synergistic antibacterial activity against vancomycin-intermediate resistant Staphylococcus epidermidis NRS53 after 20 hrs in presence of vancomycin by checkerboard microdilution assay; type: functional; conditions: NRS53, 20 h
Streptococcus agalactiae = test: Antibacterial activity against Streptococcus agalactiae SGBS005 after 20 hrs by broth microdilution assay; type: functional; conditions: SGBS005, 20 h
Staphylococcus aureus [27] = test: Synergistic antibacterial activity against methicillin-resistant Staphylococcus aureus COL assessed as fractional inhibitory concentration in presence of vancomycin after 20 hrs by checkerboard microdilution assay; type: functional
Staphylococcus aureus [28] = test: Antibacterial activity against methicillin-resistant Staphylococcus aureus; type: functional
Corynebacterium striatum = test: Antibacterial activity against Corynebacterium striatum FS-1 after 20 hrs by broth microdilution assay; type: functional; conditions: FS-1, 20 h
Staphylococcus aureus [29] = test: Synergistic antibacterial activity against vancomycin-intermediate resistant Staphylococcus aureus AR-217 assessed as vancomycin MIC after 20 hrs by checkerboard microdilution assay; type: functional; conditions: AR-217, 20 h
Streptococcus pneumoniae = test: Antibacterial activity against Streptococcus pneumoniae TCH8431 after 20 hrs by broth microdilution assay; type: functional; conditions: TCH8431, 20 h
Bacillus cereus = test: Antibacterial activity against Bacillus cereus Gibson 971 after 20 hrs by broth microdilution assay; type: functional; conditions: Gibson 971, 20 h
Streptococcus pyogenes = test: Antibacterial activity against Streptococcus pyogenes H293 after 20 hrs by broth microdilution assay; type: functional; conditions: H293, 20 h
Rhodococcus erythropolis = test: Antibacterial activity against Rhodococcus erythropolis SK121 after 20 hrs by broth microdilution assay; type: functional; conditions: SK121, 20 h
Procedure, shortened: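 R. erythropolis grown in brain heart infusion broth at 30°C. A 0.5 McFarland suspension diluted 1:100 is treated with serial dilutions from 1 mM or 1 mg/mL DMSO stocks; control antibiotics are in water.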

Francisella tularensis = test: Antibacterial activity against Francisella tularensis Utah 112 after 20 hrs by broth microdilution assay; type: functional; conditions: Utah 112, 20 h

CCCCCCCCSSC(=S)N(CC)CC
2 µM: MIC (Bacillus anthracis [2]) | MIC (Bacillus anthracis [17])
1.02 h: beta t1/2 [6]
0.5: FIC (Staphylococcus aureus [7])
0.25 µg/mL: MIC (Staphylococcus aureus [18]) | MIC (Staphylococcus aureus [21])
50 µM: IC50 (HepG2)
22.6 µL/min/mg: CLH [23]
32 µM: MIC (Yersinia pestis [20]) | MIC (Yersinia pestis [25]) | MIC (Streptococcus agalactiae)
0.56: FIC (Staphylococcus aureus [15])
> 13: selectivity ratio [3] | selectivity ratio [8] | selectivity ratio [24]
4 µM: MIC [1] | MIC (Listeria monocytogenes) | MIC (Staphylococcus aureus [9]) | MIC (Staphylococcus aureus [10]) | MIC (Bacillus anthracis [11]) | MIC (Staphylococcus aureus [16])
> 32 µM: MIC (Vibrio cholerae) | MIC (Pseudomonas aeruginosa) | MIC (Klebsiella pneumoniae) | MIC (Yersinia enterocolitica) | MIC (Proteus mirabilis) | MIC (Escherichia coli) | MIC (Brucella neotomae) | MIC (Burkholderia multivorans) | MIC (Citrobacter freundii) | MIC (Salmonella typhi) | MIC (Acinetobacter baumannii) | MIC (Burkholderia cepacia) | MIC (Shigella dysenteriae) | MIC [22]
0.75: FIC [4] | FIC (Staphylococcus aureus [27])
1 µg/mL: MIC (Staphylococcus aureus [12]) | MIC (Staphylococcus aureus [13]) | MIC (Staphylococcus aureus [14]) | MIC [26]
2 µg/mL: MIC [5] | MIC [19]
8 µM: MIC (Enterococcus faecium)
16 µM: MIC (Micrococcus luteus)

CCN(CC)C(=S)SSC(=S)N(CC)CC
8 µM: MIC (Staphylococcus aureus [16])
38 µM: IC50 (HepG2)
4 to 32 µg/mL: MIC (Staphylococcus aureus [28])
4 µg/mL: MIC [5] | MIC [19]
16 µM: MIC (Streptococcus pyogenes) | MIC (Rhodococcus erythropolis)
> 32 µM: MIC (Vibrio cholerae) | MIC (Pseudomonas aeruginosa) | MIC (Klebsiella pneumoniae) | MIC (Yersinia enterocolitica) | MIC (Corynebacterium striatum) | MIC (Proteus mirabilis) | MIC (Escherichia coli) | MIC (Listeria monocytogenes) | MIC (Brucella neotomae) | MIC (Citrobacter freundii) | MIC (Enterococcus faecium) | MIC (Acinetobacter baumannii) | MIC (Burkholderia cepacia) | MIC (Streptococcus pneumoniae) | MIC (Shigella dysenteriae) | MIC [22] | MIC (Streptococcus agalactiae)
32 µM: MIC [1] | MIC (Staphylococcus aureus [9]) | MIC (Staphylococcus aureus [10]) | MIC (Burkholderia multivorans) | MIC (Micrococcus luteus) | MIC (Yersinia pestis [20]) | MIC (Yersinia pestis [25]) | MIC (Francisella tularensis)
4 µM: MIC (Bacillus cereus)
2 µg/mL: MIC (Staphylococcus aureus [14]) | MIC (Staphylococcus aureus [29]) | MIC [26]
8 µg/mL: MIC (Staphylococcus aureus [12])
